Experiment [1] deals with Potassium voltage-gated channel subfamily A member 3 (Mus musculus, UniProt P16390). Briefly: Effect on blockade of mouse Kv1.3 channel expressed in L929 cells. The class given is functional, cell-based. A digest of the protocol: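 Whole-cell patch clamp on L929 cells stably expressing mouse Kv1.3, holding potential -80 mV. Bath: Ringer (160 mM NaCl, 4.5 mM KCl, 2 mM CaCl2, 1 mM MgCl2, 10 mM HEPES, pH 7.4). Pipette: 134 mM KF, 2 mM MgCl2, 10 mM HEPES, 10 mM EGTA, pH 7.2. Current elicited by 500-ms pulses to 40 mV every 45 s. Series resistance compensation of 60-80% applied above 2 nA.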

The target of experiment [2] is Potassium voltage-gated channel subfamily A member 1 (Homo sapiens, UniProt Q09470). Briefly: Effect on blockade of Kv1.1 channel. The class given is functional. The method, boiled down: (§1)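 Whole-cell patch clamp with a holding potential of -80 mV on cell lines stably expressing Kv1.1, Kv1.2, Kv1.4 or Kv1.5. Recording followed previously described methods. EC50 came from a Hill equation fit to the reduction of area under the current curve.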

Experiment [3] addresses Potassium voltage-gated channel subfamily A member 2 (Homo sapiens, UniProt P16389). Kind of experiment: Effect on blockade of Kv1.2 channel. Type of experiment: functional. The method, boiled down: as §1
Experiment [4] deals with Potassium voltage-gated channel subfamily A member 4 (Homo sapiens, UniProt P22459). Kind of experiment: Effect on blockade of Kv1.4 channel. Type of experiment: functional. A digest of the protocol: as §1
Experiment [5] concerns the target Potassium voltage-gated channel subfamily A member 5 (Homo sapiens, UniProt P22460). Briefly: Effect on blockade of Kv1.5 channel. Type of experiment: functional. A digest of the protocol: as §1
Experiment [6] addresses Voltage-gated inwardly rectifying potassium channel KCNH2 (Homo sapiens, UniProt Q12809). Kind of experiment: Effect on blockade of Kv11.1 channel. The class given is functional.
For a further experiment, the system named is T-cell. Kind of experiment: Inhibition of anti-CD3 antibody stimulated human T cell proliferation. Type of experiment: functional, cell-based. The method, boiled down:
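Human PBMCs were isolated from healthy donors by density gradient and plated at 2 × 10^5 cells/well in RPMI 1640 with 10% FCS. Cells were preincubated with compound for 30 min, then stimulated with 5 ng/mL anti-CD3 for 48 h. [3H]-thymidine (1 µCi/well) was added for the last 6 h. Done in triplicate and normalized to maximal control incorporation.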

Chain of Potassium voltage-gated channel subfamily A member 4 (P22459 whole entry): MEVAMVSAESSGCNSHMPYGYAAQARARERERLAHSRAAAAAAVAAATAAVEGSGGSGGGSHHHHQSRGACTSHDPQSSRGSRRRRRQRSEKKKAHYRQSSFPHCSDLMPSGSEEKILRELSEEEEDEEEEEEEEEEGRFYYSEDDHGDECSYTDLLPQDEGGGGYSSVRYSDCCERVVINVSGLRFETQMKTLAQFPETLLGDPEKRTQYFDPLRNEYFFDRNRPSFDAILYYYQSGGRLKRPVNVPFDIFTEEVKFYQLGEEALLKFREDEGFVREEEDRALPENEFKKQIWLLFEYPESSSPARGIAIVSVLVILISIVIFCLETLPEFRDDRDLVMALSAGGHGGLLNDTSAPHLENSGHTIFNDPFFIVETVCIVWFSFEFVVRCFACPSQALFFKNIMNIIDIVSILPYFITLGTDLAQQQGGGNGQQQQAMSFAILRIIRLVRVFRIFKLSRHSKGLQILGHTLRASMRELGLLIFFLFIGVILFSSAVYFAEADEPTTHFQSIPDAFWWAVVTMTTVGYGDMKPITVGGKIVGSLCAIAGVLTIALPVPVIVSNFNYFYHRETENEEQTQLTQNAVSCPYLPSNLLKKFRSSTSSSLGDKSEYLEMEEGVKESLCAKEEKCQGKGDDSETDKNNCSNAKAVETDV
Chain of Potassium voltage-gated channel subfamily A member 1 (Q09470 whole entry): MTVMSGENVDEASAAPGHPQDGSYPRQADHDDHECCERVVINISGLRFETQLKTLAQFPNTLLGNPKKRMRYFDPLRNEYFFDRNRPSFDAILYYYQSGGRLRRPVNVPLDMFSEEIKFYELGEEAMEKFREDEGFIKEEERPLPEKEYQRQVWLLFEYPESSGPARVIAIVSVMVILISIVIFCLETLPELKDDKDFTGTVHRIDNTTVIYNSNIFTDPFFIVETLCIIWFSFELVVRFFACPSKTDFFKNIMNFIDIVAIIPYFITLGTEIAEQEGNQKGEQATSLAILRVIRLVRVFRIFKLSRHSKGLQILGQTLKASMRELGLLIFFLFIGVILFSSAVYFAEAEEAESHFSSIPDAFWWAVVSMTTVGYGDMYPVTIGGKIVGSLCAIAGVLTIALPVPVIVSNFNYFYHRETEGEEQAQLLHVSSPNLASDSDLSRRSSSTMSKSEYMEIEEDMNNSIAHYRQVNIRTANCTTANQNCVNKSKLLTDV
Chain of Potassium voltage-gated channel subfamily A member 2 (P16389 whole entry): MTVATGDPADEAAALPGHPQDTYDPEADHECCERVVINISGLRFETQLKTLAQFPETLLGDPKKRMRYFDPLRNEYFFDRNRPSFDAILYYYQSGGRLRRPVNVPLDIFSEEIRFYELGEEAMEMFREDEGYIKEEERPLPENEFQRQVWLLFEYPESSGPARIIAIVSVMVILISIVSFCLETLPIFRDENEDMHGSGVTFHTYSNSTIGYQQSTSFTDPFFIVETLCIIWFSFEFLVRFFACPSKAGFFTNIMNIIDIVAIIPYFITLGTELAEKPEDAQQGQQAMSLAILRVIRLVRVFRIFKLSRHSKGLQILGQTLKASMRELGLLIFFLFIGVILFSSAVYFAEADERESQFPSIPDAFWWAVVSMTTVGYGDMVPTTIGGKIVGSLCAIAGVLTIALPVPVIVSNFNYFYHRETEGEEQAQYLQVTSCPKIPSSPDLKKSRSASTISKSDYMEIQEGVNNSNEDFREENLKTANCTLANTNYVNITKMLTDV
Chain of Potassium voltage-gated channel subfamily A member 3 (P16390 whole entry): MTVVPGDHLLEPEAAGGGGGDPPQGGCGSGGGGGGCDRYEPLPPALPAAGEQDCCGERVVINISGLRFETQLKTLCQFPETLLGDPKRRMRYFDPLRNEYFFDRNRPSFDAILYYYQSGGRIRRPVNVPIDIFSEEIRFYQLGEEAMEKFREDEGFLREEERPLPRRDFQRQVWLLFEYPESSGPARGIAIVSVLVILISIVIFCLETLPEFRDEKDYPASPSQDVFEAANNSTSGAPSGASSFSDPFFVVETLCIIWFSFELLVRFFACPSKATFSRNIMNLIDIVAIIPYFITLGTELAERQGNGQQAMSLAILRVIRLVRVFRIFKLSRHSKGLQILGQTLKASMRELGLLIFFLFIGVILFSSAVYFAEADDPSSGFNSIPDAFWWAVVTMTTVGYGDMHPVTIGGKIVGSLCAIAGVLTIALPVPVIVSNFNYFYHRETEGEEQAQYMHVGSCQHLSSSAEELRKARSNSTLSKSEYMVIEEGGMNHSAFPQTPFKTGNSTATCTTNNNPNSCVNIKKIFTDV
Chain of Potassium voltage-gated channel subfamily A member 5 (P22460 whole entry): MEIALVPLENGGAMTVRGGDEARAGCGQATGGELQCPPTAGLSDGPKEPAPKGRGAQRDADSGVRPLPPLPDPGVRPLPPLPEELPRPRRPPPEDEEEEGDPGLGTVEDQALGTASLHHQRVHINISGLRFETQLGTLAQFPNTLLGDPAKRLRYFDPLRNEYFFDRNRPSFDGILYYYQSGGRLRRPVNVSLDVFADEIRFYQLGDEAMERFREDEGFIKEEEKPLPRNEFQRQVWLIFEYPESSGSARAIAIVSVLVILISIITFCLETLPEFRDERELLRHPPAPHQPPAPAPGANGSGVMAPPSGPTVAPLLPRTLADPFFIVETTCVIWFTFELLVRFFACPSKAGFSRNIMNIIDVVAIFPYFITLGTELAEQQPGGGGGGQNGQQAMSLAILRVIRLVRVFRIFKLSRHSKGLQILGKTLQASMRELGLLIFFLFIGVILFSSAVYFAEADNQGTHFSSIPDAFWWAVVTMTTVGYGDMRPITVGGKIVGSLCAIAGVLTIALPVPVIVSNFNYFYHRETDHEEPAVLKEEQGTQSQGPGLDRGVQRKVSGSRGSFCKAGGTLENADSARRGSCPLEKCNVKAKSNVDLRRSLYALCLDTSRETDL
Chain of Voltage-gated inwardly rectifying potassium channel KCNH2 (Q12809 whole entry): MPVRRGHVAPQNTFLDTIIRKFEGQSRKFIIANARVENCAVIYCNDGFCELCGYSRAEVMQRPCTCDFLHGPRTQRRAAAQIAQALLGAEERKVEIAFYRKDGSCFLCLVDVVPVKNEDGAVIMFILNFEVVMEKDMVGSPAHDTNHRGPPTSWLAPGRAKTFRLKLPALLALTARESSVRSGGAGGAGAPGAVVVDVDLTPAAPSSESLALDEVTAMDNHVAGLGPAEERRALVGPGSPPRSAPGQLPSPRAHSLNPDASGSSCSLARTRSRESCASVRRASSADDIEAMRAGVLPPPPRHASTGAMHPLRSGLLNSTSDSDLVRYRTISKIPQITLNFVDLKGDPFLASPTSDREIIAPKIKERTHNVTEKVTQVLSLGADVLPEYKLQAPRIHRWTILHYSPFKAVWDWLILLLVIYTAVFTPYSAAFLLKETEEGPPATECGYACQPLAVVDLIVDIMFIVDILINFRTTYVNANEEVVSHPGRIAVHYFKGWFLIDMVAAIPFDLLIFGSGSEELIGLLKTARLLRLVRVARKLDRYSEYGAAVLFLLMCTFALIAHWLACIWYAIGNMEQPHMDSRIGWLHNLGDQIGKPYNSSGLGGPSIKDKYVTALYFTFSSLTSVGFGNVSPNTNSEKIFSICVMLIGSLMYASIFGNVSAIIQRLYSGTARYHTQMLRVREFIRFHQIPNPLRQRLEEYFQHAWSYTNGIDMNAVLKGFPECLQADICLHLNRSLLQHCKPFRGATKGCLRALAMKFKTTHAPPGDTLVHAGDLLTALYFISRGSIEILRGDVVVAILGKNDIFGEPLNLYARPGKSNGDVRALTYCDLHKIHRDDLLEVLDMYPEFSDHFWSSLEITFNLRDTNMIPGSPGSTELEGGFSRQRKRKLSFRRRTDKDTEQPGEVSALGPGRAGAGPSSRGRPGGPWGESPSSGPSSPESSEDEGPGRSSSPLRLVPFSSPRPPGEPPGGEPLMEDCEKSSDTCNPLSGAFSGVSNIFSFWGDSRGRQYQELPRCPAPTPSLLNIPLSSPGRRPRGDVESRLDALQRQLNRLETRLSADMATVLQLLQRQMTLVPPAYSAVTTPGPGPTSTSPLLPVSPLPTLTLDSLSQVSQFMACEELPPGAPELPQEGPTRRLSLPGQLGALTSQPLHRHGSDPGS

As for `CCCOc1c(C(C)=O)c(O)c(OC)c2occc12`, the EC50 – broadly, the concentration needed to bring the measured effect to its halfway point – in experiment [1] was found to be 5000 nM.

In experiment [1], `COc1c(O)c(C(C)=O)c(OCc2ccc3ccccc3c2)c2ccoc12` gave an EC50 of 5000 nM.

With `CCCCCOc1c(O)c(C(C)=O)c(OC)c2ccoc12`, the midpoint of the response in experiment [1], the EC50, lay at 3000 nM.

`COc1c(O)c(C(C)=O)c(OCc2ccc(OCc3ccccc3)cc2)c2ccoc12` showed an EC50 in experiment [1] of 8800 nM.

In the case of `CCOc1c(C(C)=O)c(O)c(OCC)c2occc12`, a half-maximal effect in experiment [1] (EC50) was put at 6000 nM.

The compound `COc1c(C(C)=O)c(O)c(OCc2ccccc2)c2occc12` came in with an EC50 in experiment [1] of 1200 nM.

For `COc1c(C(C)=O)c(O)c(OCc2ccc(C(C)C)cc2)c2occc12`, the EC50 in experiment [1] was 1000 nM.

For the compound `COc1c(O)c(C(C)=O)c(OCc2ccc(F)cc2)c2ccoc12`, the EC50 in experiment [1] worked out at 1000 nM.

On to `COc1c(C(C)=O)c(O)c(OCc2cccc(F)c2)c2occc12`, for which the response in experiment [1] was half-maximal at 750 nM (EC50).

In experiment [1], `COc1c(C(C)=O)c(O)c(OCc2ccc(-c3ccccc3)cc2)c2occc12` returned an EC50 of 1200 nM.

`COc1c(O)c(C(C)=O)c(OCc2cccc([N+](=O)[O-])c2)c2ccoc12` registered an EC50 in experiment [1] of 1400 nM.

The compound `COc1c(O)c(C(C)=O)c(OCc2cccc(C)c2)c2ccoc12` had an EC50 in experiment [1] of 1000 nM.

Turning to `COc1c(O)c(C(C)=O)c(OCc2cccc3ccccc23)c2ccoc12`, in experiment [1], a half-maximal effect (EC50) was put at 8000 nM.

For `COc1c(C(C)=O)c(O)c(OCc2ccc(Cl)cc2)c2occc12`, the EC50 in experiment [1] was 420 nM.

In experiment [1], `CCCCCOc1c(C(C)=O)c(O)c(OC)c2occc12` came in with an EC50 of 4000 nM.

Consider `CCOc1c(C(=O)/C=C/c2cccc(O)c2)c(O)c(OC)c2occc12`, for which the EC50 in experiment [1] was found to be 2500 nM.

Turning to `CC(=O)c1c(O)c(OCc2ccccc2)c2occc2c1OCc1ccccc1`, the EC50 in experiment [1] is 1200 nM; in experiment [2] it was 7000 nM; in experiment [3] it was 10000 nM; in experiment [4], over 20000 nM; in experiment [5], 5000 nM.

`CCOc1c(O)c(C(C)=O)c(OC)c2ccoc12`: the response in experiment [1] was half-maximal at 10000 nM (EC50).

In experiment [1], `COc1c(O)c(C(C)=O)c(OCc2cccc(Cl)c2)c2ccoc12` came in with an EC50 of 1400 nM.

In experiment [1], `COc1c(C(C)=O)c(O)c(OCc2ccc(C(F)(F)F)cc2)c2occc12` came in with an EC50 of 420 nM.

With `COc1c(C(C)=O)c(O)c(OCc2ccc(C(C)(C)C)cc2)c2occc12`, in experiment [1], a half-maximal response (EC50) required 5800 nM.

In the case of `COc1c(O)c(C(C)=O)c(OCc2ccc(OC(F)(F)F)cc2)c2ccoc12`, a half-maximal response in experiment [1] (EC50) required 1800 nM.

Regarding `COc1c(O)c(C(C)=O)c(OCc2cccc(F)c2)c2ccoc12`, the EC50 in experiment [1] turned out to be 1200 nM.

`COc1c(C(C)=O)c(O)c(OCc2ccccc2C)c2occc12` registered an EC50 in experiment [1] of 1900 nM.

The compound `COc1c(O)c(C(C)=O)c(OCc2ccc(C(=O)c3ccccc3)cc2)c2ccoc12` gave an EC50 in experiment [1] of 500 nM.

The compound `COc1c(C(C)=O)c(O)c(OCc2ccc(F)cc2)c2occc12` showed an EC50 in experiment [1] of 700 nM.

For `COc1c(O)c(C(C)=O)c(OCc2ccc(Br)cc2)c2ccoc12`, the response in experiment [1] was half-maximal at 500 nM (EC50).

In experiment [1], `COc1c(C(C)=O)c(O)c(OCc2ccccc2F)c2occc12` gave an EC50 of 2500 nM.

On to `COc1c(O)c(C(C)=O)c(OCc2ccc(C(F)(F)F)cc2)c2ccoc12`, for which, in experiment [1], the response was half-maximal at 510 nM (EC50).

In the case of `COc1c(O)c(C(C)=O)c(OCc2cccc(C(=O)O)c2)c2ccoc12`, the EC50 in experiment [1] is over 10000 nM.

In the case of `COc1c(O)c(C(C)=O)c(OCc2cccc(OC(F)(F)F)c2)c2ccoc12`, the EC50 in experiment [1] is 550 nM.

As to `COc1c(O)c(C(C)=O)c(OCc2ccccc2)c2ccoc12`, a half-maximal effect in experiment [1] (EC50) was put at 2500 nM.

The compound `COc1c(C(C)=O)c(O)c(OCc2ccccc2Cl)c2occc12` gave an EC50 in experiment [1] of 700 nM.

`COc1c(C(C)=O)c(O)c(OCc2ccc(OC(F)(F)F)cc2)c2occc12` gave an EC50 in experiment [1] of 600 nM.

As for `COc1c(O)c(C(C)=O)c(OCc2ccc(C(C)(C)C)cc2)c2ccoc12`, the EC50 in experiment [1] worked out at 1500 nM.

With `COc1c(C(C)=O)c(O)c(OCc2cccc([N+](=O)[O-])c2)c2occc12`, in experiment [1], the EC50 came to 600 nM.

In the case of `COc1cccc(COc2c(C(C)=O)c(O)c(OC)c3occc23)c1`, the response in experiment [1] was half-maximal at 680 nM (EC50).

In experiment [1], `CCCOc1c(O)c(C(C)=O)c(OC)c2ccoc12` returned an EC50 of 8000 nM.

The compound `COc1c(C(C)=O)c(O)c(OCc2ccccc2-c2ccccc2)c2occc12` displayed an EC50 in experiment [1] of 1100 nM.

For `COc1c(C(C)=O)c(O)c(OCc2ccc(C(=O)c3ccccc3)cc2)c2occc12`, the EC50 in experiment [1] stood at 500 nM.

As for `CCOc1c(C(C)=O)c(O)c(OC)c2occc12`, in experiment [1], the EC50 turned out to be 7000 nM.

Compound `COc1c(C(C)=O)c(O)c(OC)c2occc12` registered an EC50 in experiment [1] of 45000 nM.

In experiment [1], `COc1c(O)c(C(C)=O)c(OCc2ccc(-c3ccccc3)cc2)c2ccoc12` registered an EC50 of 900 nM.

In experiment [1], `COc1c(C(C)=O)c(O)c(OCc2ccc3ccccc3c2)c2occc12` displayed an EC50 of 5000 nM.

As for `COc1c(O)c(C(C)=O)c(OCc2ccc(Cl)cc2)c2ccoc12`, the EC50 turned out to be 480 nM in experiment [1]; 1700 nM in experiment [2]; 2500 nM in experiment [3]; 4800 nM in experiment [4]; 700 nM in experiment [5]; 5000 nM in experiment [6]. In the experiment on T-cell, this compound displayed an EC50 of 2500 nM.

In turn, `COc1c(C(C)=O)c(O)c(OCc2cccc(Cl)c2)c2occc12` gave an EC50 in experiment [1] of 600 nM.

As for `COc1c(C(C)=O)c(O)c(OCc2ccc(Br)cc2)c2occc12`, the EC50 in experiment [1] came out at 400 nM; in experiment [2], 1200 nM; in experiment [3], 1400 nM; in experiment [4] it was 4300 nM; in experiment [5] it was 900 nM; with T-cell, 2500 nM.

As to `COc1c(C(C)=O)c(O)c(OCc2cccc(OC(F)(F)F)c2)c2occc12`, the response in experiment [1] was half-maximal at 450 nM (EC50).

With `COc1c(O)c(C(C)=O)c(OCc2ccccc2Cl)c2ccoc12`, in experiment [1], the EC50 was found to be 1200 nM.

The compound `COc1c(O)c(C(C)=O)c(OCc2ccccc2-c2ccccc2)c2ccoc12` came in with an EC50 in experiment [1] of 2000 nM.

`COc1c(O)c(C(C)=O)c(OCc2ccc(C(C)C)cc2)c2ccoc12`: in experiment [1], the midpoint of the response, the EC50, lay at 700 nM.

As for `CCOc1c(C(C)=O)c(OCCCCCCOc2c(C(C)=O)c(OCC)c3ccoc3c2OC)c(OC)c2occc12`, in experiment [1], it took 800 nM to reach a half-maximal effect (EC50).

With `COc1ccc(COc2c(C(C)=O)c(O)c(OC)c3occc23)cc1`, the EC50 in experiment [1] is 1500 nM.

The compound `COc1c(C(C)=O)c(O)c(OCc2ccc(OCc3ccccc3)cc2)c2occc12` had an EC50 in experiment [1] of 6300 nM.

Compound `COc1c(O)c(C(C)=O)c(OCc2ccccc2C)c2ccoc12` gave an EC50 in experiment [1] of 2000 nM.

For the compound `COc1c(C(C)=O)c(O)c(OCc2cccc(C)c2)c2occc12`, the EC50 in experiment [1] stood at 1200 nM.

As to `COc1c(O)c(C(C)=O)c(OCc2ccccc2F)c2ccoc12`, the EC50 in experiment [1] is 1700 nM.

(Values after ChEMBL document CHEMBL1138143, “A new class of blockers of the voltage-gated potassium channel Kv1.3 via modification of the 4- or 7-position of khellinone” (J Med Chem, 2006).)
